Screening data deposited in PubChem by The Scripps Research Institute Molecular Screening Center.
OX1R antag-1 = blocks the human orexin 1 receptor. O43613. CHO/OX1R cells, Fluo-8 calcium fluorescence, orexin A. inhibition, % at 5 µM. actives 0.43% (n = 330,000). AID 434989;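 active = inhibition above its plate's threshold, mean inhibition of all tested compounds on the plate plus 3 SD, cut at about 37% in these data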;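 note: 0% = orexin A challenge wells and 100% = SB-334867-A antagonist wells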
Target sequence (O43613 whole entry, looked up): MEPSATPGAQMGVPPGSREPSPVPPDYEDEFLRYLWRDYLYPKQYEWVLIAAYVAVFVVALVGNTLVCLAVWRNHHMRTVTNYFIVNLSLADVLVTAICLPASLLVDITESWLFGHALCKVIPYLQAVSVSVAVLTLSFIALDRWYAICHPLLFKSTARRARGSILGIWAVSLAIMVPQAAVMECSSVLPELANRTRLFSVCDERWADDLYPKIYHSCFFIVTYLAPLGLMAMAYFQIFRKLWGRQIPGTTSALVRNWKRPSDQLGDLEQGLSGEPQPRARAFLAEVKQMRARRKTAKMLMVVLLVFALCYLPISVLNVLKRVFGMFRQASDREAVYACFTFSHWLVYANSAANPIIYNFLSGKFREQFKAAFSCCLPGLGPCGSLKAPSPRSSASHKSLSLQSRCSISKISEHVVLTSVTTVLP
GPR7 antagonist = human neuropeptides B/W receptor 1 antagonism; inhibition, % at 4.4 µM; actives 1.1% (n = 290,000); GPR7-expressing cells, fluorescence antagonist assay; P48145; in the data active = inhibition above about 16%, passing the limit was not always enough;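 note: cells stimulated with the agonist NPW; 0% = agonist with vehicle and 100% = vehicle without agonist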
CHO parental Ca = counter-screen: ATP calcium response change in parental CHO cells | parental CHO-K1, ATP-induced calcium, Fluo-8 fluorescence | inhibition, % at 5.6 µM | actives 0.63% (n = 330,000) | AID 463079;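 active = inhibition above that plate's mean sample inhibition plus 3 SD, cut at about 26% in these data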;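 note: 0% = ATP-challenged DMSO wells and 100% = DMSO wells without ATP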
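material = parental CHO cells | also added = ATP as calcium-mobilizing challenge | dosing = single point at 5.6 µM | detection = intracellular calcium via Fluo-8 no-wash fluorescent dye | read-out = % inhibition | benchmarks = low control ATP plus DMSO, high control DMSO only | repeats = one well per compound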
OX1R antag-2 = OX1R (human) antagonism; OX1R-expressing cells, FRET antagonist read-out; actives 1.8% (n = 330,000); inhibition, % at 6.6 µM; O43613; in the data active = inhibition mostly above about 38%, no sharp cut-off; inactive = mostly below about 40%;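 note: 0% = agonist challenge alone and 100% = reference antagonist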
GalR3 antag = human GalR3 antagonism; actives 0.44% (n = 360,000); inhibition, % at 3 µM; HEK293 GalR3-CNG cAMP membrane potential fluorescence; galR3 body fused to GalR1 C-terminus; O60755;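 active = inhibition above the screen-wide average plus 3 SD, cut at about 13% in these data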;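 note: forskolin and galanin both at EC90 stimulate the cells; cAMP rise reported by CNG channel membrane potential dye signal; 0% = forskolin plus galanin with DMSO and 100% = forskolin alone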
The depositor's hits bear a star; nt = no result given. Shown are actives, neighbours in structure and some others; about 3.1% of the full set was active somewhere.

SMILES	OX1R antag-1	GPR7 antagonist	CHO parental Ca	OX1R antag-2	GalR3 antag
Cc1noc(C)c1S(=O)(=O)N1CCCc2nc(-c3ccc(Br)cc3)ccc21	nt	nt	nt	nt	-8
CC1CCN(C(=O)CSc2nnc3ccc(-c4cccnc4)nn23)CC1	-24	nt	-10	35*	-5
CCCC(=O)Nc1ccc(C(=O)Nc2cc(C(F)(F)F)ccc2Cl)cc1	-5	-3	69*	31	-4
Cn1c(=O)c(N)c2c3c(c(Br)ccc31)C(=O)c1ccccc1-2	-5	-8	-10	21	-4
Cc1ccccc1-c1ccc2c(c1)[C@@H]1C[C@H]3[C@@H](CN1CC2)[C@H](C)ON3C	nt	nt	nt	nt	-6
O=C(c1cc2c(c(-c3cccc(-c4ccc(F)cc4)c3)n1)[C@H](CCO)N(C(=O)c1ccc3c(c1)OCO3)C2)N1CCOCC1	nt	nt	nt	nt	2
O=c1ncn(-c2cccc(Cl)c2)c2ccccc12	-8	nt	-8	2	-1
COCCNC(=S)N(C)[C@H]1C[C@H]2c3[nH]c4ccccc4c3CCN2C(=O)[C@H]1[C@H](C)O	nt	nt	nt	nt	-1
CN(C)C(/C=C/Nc1cccc([N+](=O)[O-])c1)=C(C#N)C#N	5	-11	-6	50*	-3
O=C1OCC2=C1C(c1ccc(F)cc1)c1cc3c(cc1N2)OCO3 (stereo not drawn)	nt	19*	nt	nt	5
Cc1cccc(N(CC(=O)NCCSCc2ccco2)S(=O)(=O)c2ccccc2)c1	32	-2	-11	59	-5
CN(C)S(=O)(=O)c1ccc(C(=O)OCC(=O)c2ccc(OC(F)F)cc2OC(F)F)cc1	-7	18*	-8	6	-6
CCC(=O)N(C)C[C@@H]1Oc2ncc(Br)cc2C(=O)N([C@H](C)CO)C[C@H]1C	nt	nt	nt	nt	0
COc1cccc(Nc2c([N+](=O)[O-])cncc2[N+](=O)[O-])c1	-10	0	-7	76*	-12
COc1ccc(CN(C)S(=O)(=O)c2nnc(NC(=O)c3ccccc3OC)s2)cc1OC	-38	-2	-30	49*	-6
CCc1ccc(S(=O)(=O)NCc2csc(-c3cccnc3)n2)s1	8	12	-21	64*	nt
CCC1(O)C(=O)OCc2c1cc1n(c2=O)Cc2cc3cc(O)ccc3nc2-1 (stereo not drawn)	nt	nt	nt	nt	-4
CC1CCC2(CC1)NC(=O)N(CC(=O)c1ccc(CNC(=O)C(C)(C)C)s1)C2=O (stereo not drawn)	14	nt	-17	35*	-2
O=C(N/N=C/c1ccc(O)cc1O)C(=O)N/N=C/c1ccc(O)cc1O	-12	5	-12	70*	-2
COc1cccc(Nc2c(Nc3cccc(OC)c3)c(=O)c2=O)c1	-8	29	4	10	-8
O=C(O)CCn1c(SCc2cccc3ccccc23)nc2ccccc21	-26	4	-8	68*	4
O=C1C(=O)c2c(C(=O)c3ccccc3)coc2-c2ccccc21	-1	-7	-22	53*	-9
Oc1ccc(Br)cc1C=Nc1ccc2c3c(cccc13)CC2	56*	5	42*	6	0
CN1N=C2c3ccccc3CCCC2C1c1ccc(F)cc1 (stereo not drawn)	-31	-16	3	10	-2
CCOC(=O)CSc1nc2ccc(NC(=O)CSc3nnnn3Cc3ccccc3)cc2s1	7	1	5	12	-11
SMILES	OX1R antag-1	GPR7 antagonist	CHO parental Ca	OX1R antag-2	GalR3 antag
CC(C)n1ncc2c(C(=O)NCc3cccnc3)cc(C3CC3)nc21	nt	nt	nt	nt	-6
O=C(Oc1ccc(C(=S)N2CCOCC2)cc1)c1ccccc1[N+](=O)[O-]	21	20	1	56*	-5
COCCNC(=S)N(C)[C@H]1C[C@H]2c3[nH]c4c(-c5ccc6c(c5)OCO6)cccc4c3CCN2C(=O)[C@H]1[C@H](C)O	nt	nt	nt	nt	-5
O=[N+]([O-])c1ccc(Oc2ccc(S(=O)(=O)Nc3ccccc3)cc2)cc1	50*	58*	20	26	nt
Cc1cccc(C)c1NC(=O)COn1nnc2ccc(C(F)(F)F)cc21	-12	3	-11	8	-2
COc1ccc(CCNC(=O)Cc2ccc(OCc3ccccc3)c(OC)c2[N+](=O)[O-])cc1OCc1ccccc1	35	3	46*	25	-4
COc1ccc(C(=O)CC(=O)C(=O)Nc2cccc(C(C)=O)c2)cc1	-28	-9	-20	4	-9
